SMILES strings stand for the structures. “And” between values parts separate entries of the source, which are not always exact repeats. Equal entries are not always repeated.

For series [1], the target named is T1, human BCRP (Homo sapiens, UniProt Q9UNQ0).
T1 sequence (Q9UNQ0 1-655): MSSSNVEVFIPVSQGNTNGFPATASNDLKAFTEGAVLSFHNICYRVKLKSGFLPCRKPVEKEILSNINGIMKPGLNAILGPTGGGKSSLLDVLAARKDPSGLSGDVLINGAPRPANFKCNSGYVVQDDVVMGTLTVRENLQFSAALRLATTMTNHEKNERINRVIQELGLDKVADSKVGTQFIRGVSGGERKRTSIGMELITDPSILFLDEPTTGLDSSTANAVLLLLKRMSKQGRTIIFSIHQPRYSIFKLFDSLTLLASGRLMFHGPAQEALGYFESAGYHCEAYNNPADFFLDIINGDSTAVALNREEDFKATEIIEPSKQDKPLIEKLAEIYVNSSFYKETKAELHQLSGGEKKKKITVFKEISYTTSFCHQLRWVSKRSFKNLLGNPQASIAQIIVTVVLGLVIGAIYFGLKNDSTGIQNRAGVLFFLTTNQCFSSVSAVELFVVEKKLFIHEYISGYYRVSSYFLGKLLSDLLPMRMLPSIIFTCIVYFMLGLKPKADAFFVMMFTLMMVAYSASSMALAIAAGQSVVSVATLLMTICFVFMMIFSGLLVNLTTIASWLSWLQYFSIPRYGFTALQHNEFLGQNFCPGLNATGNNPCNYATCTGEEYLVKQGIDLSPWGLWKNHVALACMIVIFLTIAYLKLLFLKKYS
In words: Inhibition of BCRP-mediated efflux in MDCKII cells. In kind it is cell-based. Put shortly:
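Unbound inhibition constants (OATP1B1/1B3 uptake; BCRP efflux) derived as in vitro IC50/2, then corrected by plasma unbound fraction. This was done because the unbound fraction in the transporter incubation was not measured. Values served as gut and liver transporter inputs to the PBPK model.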

Series [2] can be described thus: Fenebrutinib–H‐β‐CD complexation in vitro. Type of series: physicochemical. The conditions noted are these: estimated from in vitro experiment.
Series [3] in a line: Fenebrutinib PBPK model parameters. Also noted: species or system human.
A short description of series [4]: Physicochemical properties of fenebrutinib.
A short description of series [5]: Free fraction in plasma and blood/plasma partition ratio. Type of series: in vitro ADME.
Series [6] deals with CYP3A. Put plainly: Clinical DDI study Part 4: effect of itraconazole on fenebrutinib PK. Type of series: in vivo, human. The note with it: 200 mg itraconazole solution once daily × 8 days; fenebrutinib 100 mg.
Series [7] is classed as in vivo, dogs. The conditions noted are these: dog, oral tablets, co‐administration with H‐β‐CD.
Series [8] is described as follows: Phase I PK of fenebrutinib. In kind it is in vivo, human. A digest of the protocol:
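Oral dosing in phase I studies as solution, capsule (single and multiple-day) and 200 mg tablet. Plasma concentration–time data were used to estimate total clearance and apparent steady-state volume of distribution (Vss/F).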

Series [9] can be described thus: Human mass balance study. In kind it is in vivo.
Series [10] concerns OATP1B. The conditions noted are these: rosuvastatin + fenebrutinib vs rosuvastatin alone; cited from earlier work.
Series [11] has as its target T1, human BCRP. The note with it: read-out: IC50 BCRP‐mediated efflux; cited from earlier work.
Series [12] has as its system CYP3A. The conditions noted are these: time‐dependent inhibition, cited from earlier work.
Series [13] is described as follows: MDCK cell monolayer apparent permeability. In kind it is in vitro ADME, Canine. The conditions noted are these: dog, MDCK. A digest of the protocol: (§1)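 Apparent permeability of test compound measured across MDCK monolayers alone and at various H‐β‐CD concentrations. These included a 46:1 H‐β‐CD:compound molar ratio, matching ~8 g H‐β‐CD per oral-solution dose with a 100 mg tablet. Change expressed relative to no H‐β‐CD. MDCK Papp was also scaled (scalar 3.9) to human jejunal Peff.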

For series [14], the system named is Madin‐Darby Canine Kidney (MDCK) cell monolayer. In words: MDCK cell monolayer apparent permeability. Type of series: in vitro ADME. The note with it: molar ratio H‐β‐CD to fenebrutinib 46:1. A digest of the protocol:
as §1

Series [15] relates to OATP1B1/3 and BCRP. The note with it: fenebrutinib 200 mg twice daily for 10 days; cited from earlier work.

For orientation: clearance means a measure of how efficiently the substance is removed, as volume per time. Low values mean inefficient removal, high ones efficient removal. For orientation: logP means the decadic logarithm of the partition coefficient of the neutral form, usually between octanol and water. Lower therefore signals lower lipophilicity. In general, Vd/F refers to the volume of distribution divided by bioavailability. In general, IC50 refers to the concentration needed to halve the response being measured. For orientation: Papp means a coefficient for how fast a substance crosses the barrier. Turning to `C[C@H]1CN(C2COC2)CCN1c1ccc(Nc2cc(-c3ccnc(N4CCn5c(cc6c5CC(C)(C)C6)C4=O)c3CO)cn(C)c2=O)nc1` [fenebrutinib], the Ki was 0.926 µM in series [1] and 7.9 µM in [12] (read-out: CYP3A TDI K I (apparent)). Besides, the “Kcomplex with H‐β‐CD” value in [2] is 27000 M⁻¹. The “Hepatic clearance as share of total CL” value in series [3] (assigned in model) is on record as ~ 95%. This compound also gave a clearance in series [3] (human) of 18.3 mL/min. In series [4] (diprotic base), the “pK a1” value amounted to 5. Moreover, in [4] (diprotic base), the “pK a2” value was found to be 3.7. In [4] (octanol/water), this compound gave a logP of 3.3. The pH solubility profile was determined as 35.9 in [4] (pH 2.3); 5.67 in [4] (pH 2.6); 1.44 in [4] (pH 3.0); 0.032 in [4] (pH 3.8); 0.001 in series [4] (pH 5.0); 0.001 in series [4] (pH 6.1). The B/P in series [5] amounted to 0.61. Besides, the “Observed change in Tmax with itraconazole” value in series [6] is “delay”. Further, in series [6], the “Observed decrease in Cmax with itraconazole” value was ~ 11% and 11%. In addition, in series [6], the “Observed increase in AUC0‐t with itraconazole” value is 2.28 fold and ~ 2.3 fold. For the same compound, in series [7], the “Apparent rate and extent of absorption in the presence of H‐β‐CD” value is “substantially decreased”. Also, the CL/F in series [8] (estimated from phase I PK data) is recorded as ~ 80 L/hour. The same compound had a Vd/F in series [8] (human, plasma, oral) of around 13.4 L/kg. The “Share of elimination through metabolic pathway (f m)” value in series [9] is on record as above 90%. Moreover, the “Effect of multiple doses on plasma concentration‐time profiles of CP‐I and CP‐III” value in series [10] was “comparable”. For the same compound, the IC50 in series [11] is 9.4 µM. In addition, the “CYP3A TDI K inact” value in series [12] was 0.684 h⁻¹. Further, the CYP3A k inact in series [12] is 0.0114 min⁻¹. Also, the Papp in [13] was found to be 15.1 ×10⁻⁶ cm/s. The “Decrease in Papp relative to that without H‐β‐CD” value in series [14] was ~ 15 fold.

`CC(C)c1nc(N(C)S(C)(=O)=O)nc(-c2ccc(F)cc2)c1/C=C/[C@@H](O)C[C@@H](O)CC(=O)O` [rosuvastatin]: in [15], the “Observed increase in AUC0–t with fenebrutinib” value is recorded as around 2.6 fold and the “Observed increase in Cmax with fenebrutinib” value is on record as ~ 5 fold.

The record behind these values is article PMC7306618 (CPT: Pharmacometrics & Systems Pharmacology, 2020).
